# Tests used:
# [1] = target: T1, Tyrosine-protein kinase JAK3 (Homo sapiens, UniProt P52333); assay: Inhibition of recombinant human JAK3 using Ulight-CAGAGAIETDKEYYTVKD as substrate measured after 60 mins by LANCE assay
# T1 sequence (P52333 whole entry): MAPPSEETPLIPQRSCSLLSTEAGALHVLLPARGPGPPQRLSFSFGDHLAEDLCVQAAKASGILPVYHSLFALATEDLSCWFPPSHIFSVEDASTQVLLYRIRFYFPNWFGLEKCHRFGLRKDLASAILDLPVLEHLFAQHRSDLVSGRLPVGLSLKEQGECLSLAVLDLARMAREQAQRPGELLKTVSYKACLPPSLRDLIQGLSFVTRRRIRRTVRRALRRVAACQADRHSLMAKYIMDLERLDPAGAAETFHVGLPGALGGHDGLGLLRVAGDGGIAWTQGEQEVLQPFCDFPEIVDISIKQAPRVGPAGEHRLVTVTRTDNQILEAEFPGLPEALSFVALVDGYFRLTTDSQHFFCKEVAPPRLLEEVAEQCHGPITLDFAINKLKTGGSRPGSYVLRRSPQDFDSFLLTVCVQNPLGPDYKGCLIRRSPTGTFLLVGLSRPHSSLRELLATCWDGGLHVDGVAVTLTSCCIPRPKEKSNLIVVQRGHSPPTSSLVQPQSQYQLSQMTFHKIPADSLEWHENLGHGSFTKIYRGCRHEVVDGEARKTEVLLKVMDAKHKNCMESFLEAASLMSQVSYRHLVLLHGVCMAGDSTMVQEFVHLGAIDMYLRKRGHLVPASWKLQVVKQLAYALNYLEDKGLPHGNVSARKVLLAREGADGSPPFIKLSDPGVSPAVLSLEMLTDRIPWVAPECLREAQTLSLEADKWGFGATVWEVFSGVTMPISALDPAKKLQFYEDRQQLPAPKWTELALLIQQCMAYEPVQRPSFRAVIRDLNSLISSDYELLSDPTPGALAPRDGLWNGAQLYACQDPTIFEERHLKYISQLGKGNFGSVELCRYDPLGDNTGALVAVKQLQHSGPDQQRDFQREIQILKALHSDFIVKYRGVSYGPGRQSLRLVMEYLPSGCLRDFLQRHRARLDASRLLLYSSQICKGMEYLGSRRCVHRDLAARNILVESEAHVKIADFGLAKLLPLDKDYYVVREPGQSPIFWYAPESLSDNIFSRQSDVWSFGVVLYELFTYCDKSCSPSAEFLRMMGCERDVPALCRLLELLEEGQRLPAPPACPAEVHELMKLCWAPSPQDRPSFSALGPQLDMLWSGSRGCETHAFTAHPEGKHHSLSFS
# [2] = target: Serine/threonine-protein kinase DCLK1 (Homo sapiens) (UniProt O15075); assay: Inhibition of recombinant human DCAMKL1 at 200 nM using CREBtide as substrate measured after 60 mins by LANCE method relative to control
# How it was run: (§1)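 Single-concentration screen within an 85-kinase panel run by a contract lab, with each compound tested at 20 nM and 200 nM. Human recombinant enzymes were used. Activity was quantified as phosphorylation of a peptide substrate read by LANCE time-resolved detection, and inhibition was expressed relative to control, using the same format as the JAK assay.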
# [3] = MRT (0 to t) in CD1(ICR) mouse at 1 mg/kg, iv by LC-MS/MS analysis; type: ADME, organism-based; conditions: in vivo
# [4] = MRT (0 to t) in CD1(ICR) mouse at 1 mg/kg, ip by LC-MS/MS analysis; type: ADME, organism-based; conditions: in vivo
# [5] = target: Hepatocyte growth factor receptor (Homo sapiens) (UniProt P08581); assay: Inhibition of recombinant human c-MET at 200 nM using Ulight-CAGAGAIETDKEYYTVKD as substrate measured after 60 mins by LANCE method relative to control
# [6] = target: cAMP-dependent protein kinase catalytic subunit PRKX (Homo sapiens) (UniProt P51817); assay: Inhibition of recombinant human PRKX at 20 nM using Ulight-RRRSLLE as substrate measured after 30 mins by LANCE method relative to control
# K562 = assay: Antiproliferative activity against human K562 cells assessed as reduction in cell viability after 48 hrs by MTT assay; type: functional, cell-based; conditions: K562, 48 h
# [7] = target: Tyrosine-protein kinase JAK2 (Homo sapiens, UniProt O60674); assay: Inhibition of recombinant human JAK2 using Ulight-CAGAGAIETDKEYYTVKD as substrate measured after 60 mins by LANCE assay
# HEL [8] = assay: Induction of apoptosis in HEL cells assessed as late apoptotic cells at 1 uM after 24 hrs by Annexin-V/propidium iodide staining-based flow cytometric analysis (reference value: 0.023%); type: functional, Homo sapiens
# [9] = target: Testis-specific serine/threonine-protein kinase 1 (Homo sapiens) (UniProt Q9BXA7); assay: Inhibition of recombinant human TSSK1 at 20 nM using Ulight-RRRSLLE as substrate measured after 60 mins by LANCE method relative to control
# HEL [10] = assay: Induction of apoptosis in HEL cells assessed as viable cells at 1 uM after 24 hrs by Annexin-V/propidium iodide staining-based flow cytometric analysis (reference value: 87.5%); type: functional, Homo sapiens; conditions: Homo sapiens, HEL, 24 h; read-out: Activity
# [11] = Half life in rat liver microsomes at 1 uM in presence of NADPH cofactor for phase 1 metabolism and measured upto 60 mins by LC-MS/MS analysis; type: ADME, Microsome
# How it was run: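 Liver microsomes (rat or human) incubated with compound at 37 °C, with NADPH for phase I or UDPGA for phase II. Reactions stopped in acetonitrile at set time points, vortexed 5 min, stored at -80 °C. Parent remaining in supernatant measured by LC-MS/MS. t1/2 = -0.693/k, with k the slope of ln fraction remaining versus time.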
# [12] = target: Vascular endothelial growth factor receptor 1 (Homo sapiens) (UniProt P17948); assay: Inhibition of recombinant human FLT1 at 200 nM using Ulight-TK peptide as substrate measured after 15 mins by LANCE method relative to control; how it was run: as §1
# [13] = target: Calcium/calmodulin-dependent protein kinase type 1 (Homo sapiens) (UniProt Q14012); assay: Inhibition of recombinant human CAMK1alpha at 20 nM using CREBtide as substrate measured after 30 mins by LANCE assay relative to control; how it was run: as §1
# [14] = target: Vascular endothelial growth factor receptor 3 (Homo sapiens) (UniProt P35916); assay: Inhibition of recombinant human FLT4 at 20 nM using Ulight-CAGAGAIETDKEYYTVKD as substrate measured after 90 mins by LANCE method relative to control
# How it was run: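 Part of an 85-kinase selectivity panel run by a contract lab. The test compound was screened at 20 nM and 200 nM against human recombinant kinases. Activity was quantified as phosphorylation of a ULight-labelled peptide substrate, read by LANCE detection. Percent inhibition was taken relative to control. The method is the same one used for JAKs.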
# Sequence of Tyrosine-protein kinase JAK2 (O60674 whole entry): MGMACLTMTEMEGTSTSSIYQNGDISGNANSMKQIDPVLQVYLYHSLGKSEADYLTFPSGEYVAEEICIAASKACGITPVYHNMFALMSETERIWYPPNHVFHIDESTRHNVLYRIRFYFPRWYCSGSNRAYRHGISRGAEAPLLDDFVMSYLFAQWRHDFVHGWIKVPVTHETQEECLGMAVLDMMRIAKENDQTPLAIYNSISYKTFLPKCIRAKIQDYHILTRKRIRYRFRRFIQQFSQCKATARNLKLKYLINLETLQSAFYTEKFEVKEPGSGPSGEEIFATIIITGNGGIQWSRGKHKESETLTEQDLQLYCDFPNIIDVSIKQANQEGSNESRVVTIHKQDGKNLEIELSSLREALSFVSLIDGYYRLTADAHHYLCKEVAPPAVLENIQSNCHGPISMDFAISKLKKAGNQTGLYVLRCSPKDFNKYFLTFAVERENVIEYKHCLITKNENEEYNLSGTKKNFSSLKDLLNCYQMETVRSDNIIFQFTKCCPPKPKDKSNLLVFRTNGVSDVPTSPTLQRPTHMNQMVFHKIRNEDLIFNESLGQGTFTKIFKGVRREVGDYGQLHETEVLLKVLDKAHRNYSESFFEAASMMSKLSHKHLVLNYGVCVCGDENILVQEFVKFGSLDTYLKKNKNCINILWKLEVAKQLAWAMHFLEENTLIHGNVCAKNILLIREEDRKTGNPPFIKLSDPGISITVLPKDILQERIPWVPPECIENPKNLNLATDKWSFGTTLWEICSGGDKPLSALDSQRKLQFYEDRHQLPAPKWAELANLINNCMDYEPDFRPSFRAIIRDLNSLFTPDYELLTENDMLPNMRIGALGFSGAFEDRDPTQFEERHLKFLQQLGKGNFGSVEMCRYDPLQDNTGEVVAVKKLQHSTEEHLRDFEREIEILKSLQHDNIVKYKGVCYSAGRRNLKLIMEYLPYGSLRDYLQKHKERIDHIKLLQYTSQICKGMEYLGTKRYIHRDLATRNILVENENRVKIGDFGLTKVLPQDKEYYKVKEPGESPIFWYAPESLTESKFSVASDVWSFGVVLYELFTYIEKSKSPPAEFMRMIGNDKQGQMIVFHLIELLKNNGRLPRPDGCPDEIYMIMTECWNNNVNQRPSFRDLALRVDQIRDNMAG
# Sequence of cAMP-dependent protein kinase catalytic subunit PRKX (Homo sapiens) (P51817 whole entry): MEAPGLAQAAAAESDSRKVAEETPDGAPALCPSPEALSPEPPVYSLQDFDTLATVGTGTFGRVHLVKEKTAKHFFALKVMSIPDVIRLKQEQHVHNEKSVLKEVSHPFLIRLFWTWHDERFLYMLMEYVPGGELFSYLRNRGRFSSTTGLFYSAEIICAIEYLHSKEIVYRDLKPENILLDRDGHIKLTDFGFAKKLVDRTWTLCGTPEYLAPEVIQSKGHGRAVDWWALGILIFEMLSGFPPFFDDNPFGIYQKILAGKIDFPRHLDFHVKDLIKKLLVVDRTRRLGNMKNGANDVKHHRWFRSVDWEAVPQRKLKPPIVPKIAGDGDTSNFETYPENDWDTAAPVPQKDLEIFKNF
# Sequence of Hepatocyte growth factor receptor (Homo sapiens) (P08581 whole entry): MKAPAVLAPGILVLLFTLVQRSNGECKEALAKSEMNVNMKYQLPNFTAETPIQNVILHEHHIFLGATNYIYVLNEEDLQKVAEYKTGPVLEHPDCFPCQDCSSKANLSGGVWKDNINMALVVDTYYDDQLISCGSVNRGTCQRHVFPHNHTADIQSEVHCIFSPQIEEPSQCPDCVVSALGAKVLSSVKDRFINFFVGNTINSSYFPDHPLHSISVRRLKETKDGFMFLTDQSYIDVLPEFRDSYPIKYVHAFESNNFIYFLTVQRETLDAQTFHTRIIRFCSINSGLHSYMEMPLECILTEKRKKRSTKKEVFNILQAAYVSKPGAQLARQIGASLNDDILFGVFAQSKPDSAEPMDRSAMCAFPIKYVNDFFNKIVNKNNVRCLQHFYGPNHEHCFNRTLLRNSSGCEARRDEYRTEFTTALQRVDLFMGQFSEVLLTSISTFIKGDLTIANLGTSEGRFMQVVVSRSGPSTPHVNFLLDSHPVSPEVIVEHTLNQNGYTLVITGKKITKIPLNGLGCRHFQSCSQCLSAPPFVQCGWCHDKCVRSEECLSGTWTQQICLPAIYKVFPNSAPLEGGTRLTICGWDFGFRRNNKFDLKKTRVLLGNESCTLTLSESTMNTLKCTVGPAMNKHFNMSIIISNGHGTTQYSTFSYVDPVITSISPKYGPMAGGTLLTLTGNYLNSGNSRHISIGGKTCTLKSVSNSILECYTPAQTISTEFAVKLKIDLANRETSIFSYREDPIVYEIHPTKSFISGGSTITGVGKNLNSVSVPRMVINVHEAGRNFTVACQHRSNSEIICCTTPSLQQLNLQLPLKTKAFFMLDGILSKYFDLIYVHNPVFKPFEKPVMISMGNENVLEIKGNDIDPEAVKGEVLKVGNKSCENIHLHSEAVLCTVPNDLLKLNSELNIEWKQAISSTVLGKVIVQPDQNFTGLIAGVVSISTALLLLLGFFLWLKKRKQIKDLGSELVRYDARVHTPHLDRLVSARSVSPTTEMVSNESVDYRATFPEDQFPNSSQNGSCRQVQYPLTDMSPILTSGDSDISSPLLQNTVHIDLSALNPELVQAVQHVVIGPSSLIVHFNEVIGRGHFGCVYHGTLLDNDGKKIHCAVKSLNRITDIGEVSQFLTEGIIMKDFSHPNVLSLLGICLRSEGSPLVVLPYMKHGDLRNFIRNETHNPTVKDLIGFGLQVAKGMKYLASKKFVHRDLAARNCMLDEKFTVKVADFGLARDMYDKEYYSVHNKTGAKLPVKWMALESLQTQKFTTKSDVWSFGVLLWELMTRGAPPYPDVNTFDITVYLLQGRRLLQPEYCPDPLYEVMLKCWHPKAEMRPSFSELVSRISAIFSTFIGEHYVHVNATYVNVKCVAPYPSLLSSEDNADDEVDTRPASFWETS
# Sequence of Testis-specific serine/threonine-protein kinase 1 (Homo sapiens) (Q9BXA7 whole entry): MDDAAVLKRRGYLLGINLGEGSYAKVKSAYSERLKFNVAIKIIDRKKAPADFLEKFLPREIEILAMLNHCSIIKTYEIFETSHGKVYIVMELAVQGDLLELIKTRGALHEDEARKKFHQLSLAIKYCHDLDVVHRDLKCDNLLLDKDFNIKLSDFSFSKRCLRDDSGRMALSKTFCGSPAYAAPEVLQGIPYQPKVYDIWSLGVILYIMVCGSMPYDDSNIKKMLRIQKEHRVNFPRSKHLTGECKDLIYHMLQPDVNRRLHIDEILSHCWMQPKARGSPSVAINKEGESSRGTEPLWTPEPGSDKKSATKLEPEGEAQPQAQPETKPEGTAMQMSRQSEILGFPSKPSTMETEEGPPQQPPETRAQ
# Sequence of Calcium/calmodulin-dependent protein kinase type 1 (Homo sapiens) (Q14012 whole entry, looked up): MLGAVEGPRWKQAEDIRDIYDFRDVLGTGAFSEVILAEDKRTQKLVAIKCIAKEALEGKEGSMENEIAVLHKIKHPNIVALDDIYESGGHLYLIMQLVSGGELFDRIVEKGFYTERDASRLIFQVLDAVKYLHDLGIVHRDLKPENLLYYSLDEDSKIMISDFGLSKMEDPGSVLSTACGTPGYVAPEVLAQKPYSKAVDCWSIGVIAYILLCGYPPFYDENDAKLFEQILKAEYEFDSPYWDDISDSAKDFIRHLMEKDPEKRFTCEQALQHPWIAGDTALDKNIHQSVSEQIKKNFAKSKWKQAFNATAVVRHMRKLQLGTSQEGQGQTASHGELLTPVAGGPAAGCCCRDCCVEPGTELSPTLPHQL
# Sequence of Vascular endothelial growth factor receptor 3 (Homo sapiens) (P35916 whole entry): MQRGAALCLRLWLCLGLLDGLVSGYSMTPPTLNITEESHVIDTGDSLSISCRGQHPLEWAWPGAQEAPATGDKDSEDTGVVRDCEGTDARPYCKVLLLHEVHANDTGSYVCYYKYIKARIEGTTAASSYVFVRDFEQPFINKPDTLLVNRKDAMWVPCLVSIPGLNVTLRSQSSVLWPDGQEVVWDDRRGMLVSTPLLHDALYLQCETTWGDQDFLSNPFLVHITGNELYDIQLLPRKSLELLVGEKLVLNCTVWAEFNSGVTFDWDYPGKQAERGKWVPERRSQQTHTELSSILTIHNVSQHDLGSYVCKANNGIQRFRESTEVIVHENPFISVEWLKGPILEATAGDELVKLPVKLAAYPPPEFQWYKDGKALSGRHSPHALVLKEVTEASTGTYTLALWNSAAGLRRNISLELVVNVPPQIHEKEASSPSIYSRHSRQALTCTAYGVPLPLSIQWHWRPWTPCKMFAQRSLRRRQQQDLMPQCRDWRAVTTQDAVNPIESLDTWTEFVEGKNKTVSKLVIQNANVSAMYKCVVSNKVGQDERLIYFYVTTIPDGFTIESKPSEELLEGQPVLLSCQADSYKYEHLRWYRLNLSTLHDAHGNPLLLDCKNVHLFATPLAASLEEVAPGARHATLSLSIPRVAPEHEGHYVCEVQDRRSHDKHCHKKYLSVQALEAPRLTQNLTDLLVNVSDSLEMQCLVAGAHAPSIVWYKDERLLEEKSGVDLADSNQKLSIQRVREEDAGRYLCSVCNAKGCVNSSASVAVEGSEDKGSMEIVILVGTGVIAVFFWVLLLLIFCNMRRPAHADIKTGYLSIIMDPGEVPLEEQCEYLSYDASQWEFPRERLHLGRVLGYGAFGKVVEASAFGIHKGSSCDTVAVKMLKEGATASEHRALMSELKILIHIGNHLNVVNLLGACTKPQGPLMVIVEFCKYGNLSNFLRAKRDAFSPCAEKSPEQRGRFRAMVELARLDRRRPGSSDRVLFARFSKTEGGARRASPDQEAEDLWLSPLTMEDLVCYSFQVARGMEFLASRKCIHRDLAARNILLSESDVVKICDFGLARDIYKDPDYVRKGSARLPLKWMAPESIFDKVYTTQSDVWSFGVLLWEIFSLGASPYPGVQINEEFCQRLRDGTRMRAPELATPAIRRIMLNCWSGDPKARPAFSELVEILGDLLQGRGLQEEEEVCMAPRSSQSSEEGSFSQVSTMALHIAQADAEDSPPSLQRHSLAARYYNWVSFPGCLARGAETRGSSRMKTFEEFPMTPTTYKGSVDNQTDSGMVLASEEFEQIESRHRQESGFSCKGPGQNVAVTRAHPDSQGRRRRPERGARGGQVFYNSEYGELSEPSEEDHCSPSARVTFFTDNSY
Structure (SMILES),IC50 [1],inhibition [2],MRT last [3],MRT last [4],inhibition [5],inhibition [6],IC50 (K562),IC50 [7],Activity (HEL [8]),inhibition [9],viability at 1 µM (HEL [10]),half-life at 1 µM [11],inhibition [12],inhibition [13],inhibition [14]
O=C(CCCCCn1cc(Nc2ncc(Cl)c(Nc3ccc(Cl)cc3)n2)cn1)NO,7.4 nM,9%,16.2 min,21.6 min,37%,-1%,490 nM,4 nM,60%,-3%,4.31%,14.6 min,61%,2%,38%
O=C(CCCCCCn1cc(Nc2ncc(Cl)c(Nc3cccc(Cl)c3)n2)cn1)NO,3.3 nM,–,–,–,–,–,380 nM,10 nM,68.7%,–,5.97%,–,–,–,–

# — ChEMBL document CHEMBL4346670, “Discovery of Novel Janus Kinase (JAK) and Histone Deacetylase (HDAC) Dual Inhibitors for the Treatment of Hematological Malignancies” (J Med Chem, 2019)
